This is a sample that favours compounds with a hit; in the whole collection about 1.8% have one here.
UPR XBP1 act – activators of adaptive arm of unfolded protein response (XBP1) | CHO-XBP1 luciferase reporter, IRE1-XBP1 UPR activation, luminescence; percent of tunicamycin response, DMSO as zero | 330,000 compounds, 0.33% hits | activation, % at 20 µM;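 active = versus positive control, 20 µM dose yields 30% or more activation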
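Material: CHO-XBP1 cells stably carrying IRE1-XBP1-driven luciferase reporter | Medium: F12 with 10% serum | Compound dosing: 20 µM single concentration, DMSO 1% | Incubation: Overnight seeding at 37 °C, 6 h compound treatment at 37 °C | Detection: Steady-Glo luminescence read | Read-out basis: % activation of reporter signal versus tunicamycin and DMSO controls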
CRFR2-BP antag – antagonists of CRF-binding protein/CRF-R2 receptor complex. HEK293 CRF-R2/CRF-BP, CRF-induced calcium fluorescence. inhibition, % at 11.8 µM. 350,000 compounds, 0.59% hits;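 active = inhibition of the ligand-induced calcium signal above about 50% at the single tested concentration, limit read from the data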
697 NFkB inh – lowers PMA/ionomycin-induced NF-kB signal in 697 B cells; inhibition, % at 4 µM; AID 435022; 330,000 compounds, 0.33% hits; 697 B-cell NF-kB luciferase reporter, 16 h; in the data active = inhibition above about 35%
Jurkat NFkB inh – inhibitors of the PMA/ionomycin-induced NF-kB reporter in Jurkat cells | PMA/ionomycin-induced NF-kB luciferase reporter, luminescence | inhibition, % at 4 µM | 330,000 compounds, 0.53% hits; in the data active = inhibition above about 50%
UPR CHOP act – activators of apoptotic arm of unfolded protein response (CHOP); CHO-CHOP luciferase reporter, UPR activation, luminescence; percent of tunicamycin response over DMSO baseline; activation, % at 10 µM; 330,000 compounds, 0.34% hits; AID 449763;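 active = at 10 µM dose, activation of 40% or more, normalized to positive control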
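System: CHO-CHOP luciferase reporter cell line; amount: 500 cells/well; buffer or medium: F12 medium containing 10% fetal bovine serum; incubation: 6 h compound exposure at 37 °C after overnight seeding; measured by: luciferase luminescence after 10 min with Steady-Glo reagent; evaluation: % reporter activation, DMSO baseline versus tunicamycin full activation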
CHOP UPR conf – apoptotic UPR (CHOP) activation, confirmed; shares compounds with UPR CHOP act; CHO-CHOP cells, CHOP-luciferase reporter luminescence; percent of tunicamycin response, DMSO as zero; activation, % at 10 µM; 1,000 compounds, 64% hits; AID 463112; in the data active = activation above about 33%
UPR XBP1 confirm – confirmation of adaptive unfolded protein response (XBP1) activators; AID 485299; activation, % at 20 µM; CHO-XBP1 IRE1-XBP1 luciferase reporter, luminescence; shares compounds with UPR XBP1 act; 1,000 compounds, 63% hits;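 active = reporter signal at least 30% of the positive control's activation in two or more of four replicate wells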
Large screens that a line does not name were inactive (follow-up assays come after a bar, where shown).

Cc1cccc(C)c1NC(=O)CN(C)C(=O)c1ccc2c(=O)n3c(nc2c1)CCC3	none
O=C(O)c1ccc(Nc2ncnc3scc(-c4ccccc4)c23)cc1	none
CCOc1cc(/C=N/N=C(\N)c2nonc2N)cc(Br)c1OCc1cccc2ccccc12	UPR XBP1 act 268.3, UPR CHOP act 106.5 | CHOP UPR conf inactive | UPR XBP1 confirm 210.9
CCCN1Cc2cccc(C(=O)Nc3ccc(-c4nc5ccccc5[nH]4)cc3)c2C1=O	UPR XBP1 act 38.3, UPR CHOP act 41.9 | CHOP UPR conf 41.0 | UPR XBP1 confirm inactive
O=C(CSC1=NS(=O)(=O)c2ccccc21)Nc1ccccc1	none
O=C(CN1CCOCC1)Nc1nc(-c2ccccc2Cl)cs1	none
COc1ccc(NC(=O)c2sc3nc(N4CCOCC4)c4c(c3c2N)CC(C)(C)OC4)c(OC)c1	UPR XBP1 act 162.7, UPR CHOP act 40.1 | CHOP UPR conf 38.9 | UPR XBP1 confirm 171.8
C=CCN=C1S/C(=C/c2cccc([N+](=O)[O-])c2)C(=O)N1CC=C	UPR XBP1 act 33 | UPR XBP1 confirm 47
O=C1Nc2ccccc2/C1=C\C(=O)c1ccccc1	UPR CHOP act 98 | CHOP UPR conf 237
COc1cc2nc(SCc3ccc(F)cc3)n(Cc3cccs3)c(=N)c2cc1OC	none
COc1cc2c(cc1OC)CN(C(=O)C1CCCN1S(=O)(=O)c1ccc(F)cc1)CC2 (centres undefined)	none
CC1(C)CC(=O)C2=C(C1)Oc1nc3ccccc3cc1C2C(C#N)C#N (centres undefined)	UPR CHOP act 63 | CHOP UPR conf 34
O=C(C[C@@H]1C/C=C/CC[C@H](Cc2ccc(F)cc2)C(=O)OC[C@@H](Cc2ccccc2)NC1=O)N[C@H](CO)Cc1ccccc1	UPR XBP1 act 151.6, UPR CHOP act 64.9 | CHOP UPR conf inactive | UPR XBP1 confirm 46.8
CCOC(=O)/C=c1\s/c(=C\c2ccc(C(=O)OC)cc2)c(=O)n1CC(=O)Nc1ccccc1	UPR XBP1 act 91.6 | UPR XBP1 confirm inactive
Cc1cc(N2CCN(c3nc(-c4ccc([N+](=O)[O-])cc4)cs3)CC2)c2ccccc2n1	UPR XBP1 act 68 | UPR XBP1 confirm 39
CCOC(=O)c1ccc(N=c2scc(C)n2CC)cc1	none
CC1C/C(=N\Nc2ccc(S(N)(=O)=O)cc2[N+](=O)[O-])CC(C)(C)C1 (centres undefined)	none
Cc1ccc2[nH]c3c(=O)n(CC(=O)N4CC(C)CC(C)C4)ncc3c2c1 (centres undefined)	UPR XBP1 act 31.7 | UPR XBP1 confirm inactive
Cc1ccc(-c2ccc(/C=N/NC(N)=S)o2)cc1	none
Cc1cc(NC(=O)CSc2nc(C3CC3)nc3sc4c(c23)CCC(C)C4)no1 (centres undefined)	UPR XBP1 act 65.3, UPR CHOP act 51.4 | CHOP UPR conf inactive | UPR XBP1 confirm inactive
O=C(/C(=N/N=C/c1ccc(O)c(O)c1)c1ccccc1)c1ccccc1	UPR XBP1 act 41.1, UPR CHOP act 85.9 | CHOP UPR conf 63.4 | UPR XBP1 confirm 30.4
Cc1ccc(NC(=O)/C(C#N)=C/c2cn(CC(=O)NCc3ccco3)c3ccccc23)cc1C	UPR XBP1 act 235.4, UPR CHOP act 124.5 | CHOP UPR conf inactive | UPR XBP1 confirm inactive
Cc1ccc(C(=O)Nc2ccc(S(=O)(=O)Nc3cnc4ccccc4n3)cc2)cc1	none
CC(=O)Nc1ccc(S(=O)(=O)Nc2nc(C)nc3sc(C)c(C)c23)cc1	none
COc1ccc(-c2[nH]n(-c3ccc([N+](=O)[O-])cc3)c(=O)c2C=NCc2ccc(F)cc2)cc1	UPR XBP1 act 52.6, UPR CHOP act 42.2 | CHOP UPR conf inactive | UPR XBP1 confirm inactive
Cc1ccc(NC(=O)/C(C#N)=C(\N)C(Cl)(Cl)Cl)nc1	none | UPR XBP1 confirm inactive
CCOc1cc(/C=N/NC(N)=S)cc(Br)c1OCc1ccccc1C	UPR XBP1 act 60.8, UPR CHOP act 68.7 | CHOP UPR conf 40.9 | UPR XBP1 confirm 60.4
COCCCNC(=O)CSc1nc2cc(S(=O)(=O)N3CCCCC3)ccc2o1	none

Assay outcomes (PubChem BioAssay)
